APJ agonist = activates the human apelin receptor APJ | 330,000 tested, 0.11% active | CHO-K1 APJ PathHunter beta-arrestin, luminescence; 0% DMSO wells, 100% apelin | activation, % at 20 µM;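 active = activation more than six SD over the plate average, tested at 20 µM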;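 also: 0% = DMSO alone and 100% = apelin-13 at 10 nM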
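assay system = CHO-K1 APJ beta-arrestin complementation cell line | input = cell density 1000 per well | dosing = compound 20 µM once, DMSO 1% | timing = compound 90 min 25 °C, reagent 1 h | measured by = luminescence from split beta-galactosidase complementation, Galacton Star/Emerald II substrate | read-out basis = APJ agonist activity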
EBI2 antag = blocks human EBI2 receptor beta-arrestin signaling. EBI2 beta-arrestin recruitment, luminescence, 7a,25-OHC stimulated. inhibition, % at 5 µM. 360,000 tested, 0.81% active. AID 651636; in the data active = inhibition above about 38%;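 also: enzyme fragment complementation signal reports receptor beta-arrestin coupling in cells; 0% = agonist plus DMSO wells and 100% = wells without agonist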
CCR6 antagonist = antagonists of human CCR6 receptor | P51684 | CHO-K1 CCR6 PathHunter beta-arrestin, luminescence, CCL20-stimulated | inhibition, % at 20 µM | 340,000 tested, 0.49% active;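 active = compounds whose inhibition of the agonist-driven luminescence signal at 20 µM reaches about 50%, limit read from the data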;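 also: cells stimulated with CCL20 at 14 nM final; plate controls were DMSO with CCL20 for no effect and DMSO without agonist for full effect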
Target sequence (P51684 whole entry, looked up): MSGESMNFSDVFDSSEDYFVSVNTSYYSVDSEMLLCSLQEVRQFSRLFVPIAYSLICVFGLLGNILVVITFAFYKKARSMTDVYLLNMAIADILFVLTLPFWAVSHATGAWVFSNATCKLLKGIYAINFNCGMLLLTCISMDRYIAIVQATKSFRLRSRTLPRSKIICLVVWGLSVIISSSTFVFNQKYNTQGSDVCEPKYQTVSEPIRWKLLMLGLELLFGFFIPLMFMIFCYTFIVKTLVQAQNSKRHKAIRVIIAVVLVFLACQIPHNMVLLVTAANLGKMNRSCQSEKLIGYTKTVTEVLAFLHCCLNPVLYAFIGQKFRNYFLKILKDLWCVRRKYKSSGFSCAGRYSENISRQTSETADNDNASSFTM
CXCR6 block = inhibitors of human CXCR6 receptor; O00574; CHO-K1 PathHunter CXCR6 beta-arrestin, luminescence; inhibition, % at 20 µM; 360,000 tested, 0.36% active; AID 602244; in the data active = inhibition above about 34%, passing the limit was not always enough;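 also: antagonist mode with CXCL16 agonist at 10 nM final; 0% = 10 nM CXCL16 with DMSO and 100% = unstimulated wells without agonist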
APJ antagonist = antagonists of human APJ apelin receptor; P35414; CHO-K1 APJ beta-arrestin complementation, luminescence; AID 2521; 330,000 tested, 0.32% active; inhibition, % at 20 µM;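 active = inhibition above about 40% at 20 µM, limit read from the data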;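 also: cells challenged with 10 nM apelin-13 agonist together with compound; plate controls were apelin-13 plus DMSO wells for no effect and DMSO wells lacking apelin-13 for full effect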
EBI2 antag conf = confirmation of human EBI2 receptor antagonists; shares compounds with EBI2 antag; EBI2 beta-arrestin luminescence, 7a,25-OHC antagonism; inhibition, % at 5 µM; 2,400 tested, 29% active;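 active = inhibition of at least 50%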
EBI2 agonist = counter-screen for EBI2 antagonists: EBI2 agonist activity. AID 652000. shares compounds with EBI2 antag. activation, % at 5 µM. EBI2-expressing cells, agonist mode, luminescence, 60 min; 0% vehicle, 100% 7α,25-dihydroxycholesterol control. 2,400 tested, under 10 active;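 active = activation of at least 50%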
bGal cs = inhibits E. coli beta-galactosidase, counter-screen for EBI2 antagonists; 2,400 tested, 1% active; shares compounds with EBI2 antag; purified beta-galactosidase, luminescent Galacton Star, 15 min; inhibition, % at 5 µM;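 active = replicate-average signal at least 3 plate SD below neutral wells, shown as high inhibition, flagging enzyme-inhibiting false positives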;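 also: 0% = DMSO wells with enzyme and 100% = wells lacking enzyme; higher means stronger loss of beta-gal luminescence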
Active calls of the source: *; x = not tested or not shown. The list is not random: actives were taken first. Their share in the collection is about 1.5%.

SMILES	APJ agonist	EBI2 antag	CCR6 antagonist	CXCR6 block	APJ antagonist	EBI2 antag conf	EBI2 agonist	bGal cs
CC(C)NC(=O)C1CCN(C(=O)c2ccc(-c3ccccc3)cc2)CC1	-5	44*	18	-3	6	42	-2	-20
CC(=O)Nc1ccc(S(=O)(=O)N2CCC(C(=O)NCCc3c[nH]c4ccccc34)CC2)cc1	1	49*	-1	5	1	21	1	5
O=C(c1ccc2ccccc2c1)N1CCN(c2ccc([N+](=O)[O-])c(N3CCOCC3)c2)CC1	-3	47*	7	-3	-14	34	0	7
CNc1ncnc2c1ncn2[C@H]1CN(Cc2ccc(F)cc2)C[C@@H](CO)O1	x	4	x	1	x	x	x	x
COc1cc(OC)c(C=NNC(=S)NC23CC4CC(CC(C4)C2)C3)c(OC)c1	x	54*	20	9	x	12	0	-5
CCOc1ccc(NC(=O)c2cc3ccccc3cc2OC)cc1	-1	54*	-2	-4	-23	37	-2	-11
O=C1CC(Nc2ccc3ccccc3c2)C(=O)N1Cc1ccccc1 (stereo not given)	2	63*	1	-7	-12	24	0	5
CCCOc1ccc(/C=C/C(=O)N2CCOCC2)cc1	3	-12	4	4	-16	x	x	x
Cc1nnc(NC(=O)C2CCN(S(=O)(=O)c3ccc(F)c(Cl)c3)CC2)o1	-6	-6	13	0	3	x	x	x
COC(=O)[C@]12CCCCC=C1N(Cc1ccccc1)C(=O)[C@H](CC(=O)NCc1ccccc1)C2	x	2	x	4	x	x	x	x
CCOc1ccccc1C(=O)N/N=C/c1cccc2cccnc12	5	-13	-13	-5	-13	x	x	x
CCOc1ccc2nc(COC(=O)c3ccncc3)c(C(=O)c3ccccc3)[n+]([O-])c2c1	-3	45*	9	2	12	16	-2	-7
Brc1cccc(-c2nc3ccc(Br)cn3c2Cc2ccccc2)c1	x	-9	x	2	x	x	x	x
Cc1c(C(=O)N2CCN(C/C=C/c3ccccc3)CC2)oc2c(F)cccc12	-4	32	13	3	-8	x	x	x
COc1ccc(CCC(=O)N2CCN(C3CCCCC3)CC2)cc1	-4	45*	3	-2	5	15	-1	-8
COc1ccc(NC(=O)c2ccc(OC(=S)N(C)c3ccc(OC)cc3)cc2)cc1	6	86*	6	-5	-11	74*	-2	-9
Cc1ccc2nc(-c3ccccc3Cl)cc(C(=O)Nc3cc(C)on3)c2c1	-2	60*	6	-2	1	46	-1	-3
Cc1cc(NC(=O)c2cccc(S(=O)(=O)N3CCC(C)CC3)c2)no1	2	5	14	1	8	x	x	x
CSC(=Nc1ccccc1)C(C#N)c1nc2ccccc2[nH]1 (stereo not given)	-3	57*	36	8	11	47	-2	-11
COc1ccc(-c2cn3nc(SCC(=O)NCC4CCCO4)ccc3n2)cc1 (stereo not given)	0	67*	1	-2	22	38	-1	-17
COc1cc2nc(CN3CCN(S(=O)(=O)c4ccc(C)c(C)c4)CC3)[nH]c(=O)c2cc1OC	-2	47*	19	2	7	38	2	4
COc1ccccc1NS(=O)(=O)c1ccc2ccccc2c1	-2	-3	12	-5	2	x	x	x
CC1CN(C2=NC(=O)/C(=C/c3ccncc3)S2)CC(C)O1 (stereo not given)	-1	-1	-15	-4	5	x	x	x
CC(=O)c1cccc(CN2CCCCC2C(=O)Nc2ccc(Oc3ccccc3)nc2)c1 (stereo not given)	8	71*	15	-15	3	49	1	8
Cc1cc(C(C#N)c2ccccc2F)n2ncnc2n1 (stereo not given)	-1	-5	16	1	1	x	x	x
SMILES	APJ agonist	EBI2 antag	CCR6 antagonist	CXCR6 block	APJ antagonist	EBI2 antag conf	EBI2 agonist	bGal cs
CN1C(=O)/C(=N\OC(=O)c2cccc3ccccc23)c2ccccc21	-3	27	32	32	20	x	x	x
COc1ccc(NC(=O)C2(C)Cc3c(-c4cccc(C(N)=O)c4)ccnc3O2)cn1 (stereo not given)	x	-8	x	-1	x	x	x	x
CCC1CCC(c2nnc(-c3ccc(Br)cc3)o2)CC1 (stereo not given)	-4	50*	11	-4	-2	29	0	6
CC(=O)Nc1ccc(NC(=O)CSc2nnc(NC(=O)c3ccccc3F)s2)cc1	x	-17	x	0	x	x	x	x
CC1=NOC(=O)/C1=C\c1ccc(-c2ccc(Cl)c(C(=O)O)c2)o1	0	-14	0	-2	-5	x	x	x
COc1cccc(CN2CCC2(C)C(=O)Nc2cccc(Oc3ccccc3)c2)c1F (stereo not given)	x	21	x	6	x	x	x	x
O=C(Nc1cccc(Cl)c1N1CCCCC1)c1ccc2c(c1)OCCO2	-4	15	10	-1	11	x	x	x
COc1ccc(S(=O)(=O)N2CCN(C(=O)c3cc(-c4ccccc4OC)n[nH]3)CC2)cc1	3	63*	6	-13	-4	38	1	7
Cc1ccc(-c2nnc(N3CCN(C(=O)COc4ccccc4)CC3)c3ccccc23)cc1	-1	86*	16	3	15	53*	0	-9
CCOc1ccccc1N1CCN(C(=O)c2ccc3[nH]c4c(c3c2)CCCC4)CC1	-4	-2	1	-2	3	x	x	x
Cc1ccc(/C=C/C(=O)Nc2ccc(O)c3c(=O)cc(-c4ccccc4Cl)oc23)cc1	-3	44*	8	5	7	27	0	7
O=C1C=C(c2ccc3[nH]ccc3c2)C[C@@H](c2ccc(Cl)cc2)C1	-1	64*	20	3	1	34	0	4
C=C(C)c1nc(Oc2ccccc2)nc(Oc2ccccc2)n1	x	-12	-8	-24	x	x	x	x
O=C(C1=C[C@@H](c2ccc(Br)cc2)C[C@@H](OCc2ccc(CO)cc2)O1)N1CCN(Cc2ccc3c(c2)OCO3)CC1	2	41*	6	4	-18	-1	-1	-14
Cc1cc(Cl)ccc1NC(=O)/N=C1/NC(=O)CS1	x	-5	x	7	x	x	x	x
O=C(Nc1ccccc1F)Nc1ccccc1N1CCCCC1	2	53*	16	8	6	6	-1	-14
